Data from PubChem BioAssay AID720702 (The Scripps Research Institute Molecular Screening Center, 2013).
Where “and” joins values, the source holds several entries; their conditions need not be identical. Identical values can stand only once. Out of some 370,000 compounds screened, about 1,200 (0.32%) were called active.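 Rule for the calls: active = inhibition above the mean of all tested compounds plus 3 SD, set per campaign (cut at about 25% in these data); inactive = the rest.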 Shown is part of a subset that was picked to be rich in actives.

Target: Tyrosyl-DNA phosphodiesterase 2 (Homo sapiens) (UniProt O95551)
Experiment: blockers of TDP2 phosphodiesterase activity – biochemical, epi absorbance, recombinant enzyme, primary screen (AID 720702);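 note: 0% = DMSO with enzyme and 100% = buffer with substrate but no TDP2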
Conditions: recombinant TDP2, T5PNP hydrolysis, p-nitrophenol absorbance 415 nm; at 12.8 µM; stronger effect = higher value
In short: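 Incubation: 2 h at 37 °C; Test system: recombinant human TDP2; Quantity: enzyme 120 nM; Read-out basis: percent inhibition; Medium: 50 mM Tris-HCl pH 7.5 with Mg2+, KCl, DTT, BSA; Repeats: single replicate; Compound: 12.8 µM single point, 1% DMSO; Signal: epi absorbance; Reagent: 5 mM T5PNP chromogenic substrate; Benchmarks: no-enzyme high, DMSO-plus-enzyme low.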

Chain of Tyrosyl-DNA phosphodiesterase 2 (Homo sapiens) (O95551 whole entry, looked up): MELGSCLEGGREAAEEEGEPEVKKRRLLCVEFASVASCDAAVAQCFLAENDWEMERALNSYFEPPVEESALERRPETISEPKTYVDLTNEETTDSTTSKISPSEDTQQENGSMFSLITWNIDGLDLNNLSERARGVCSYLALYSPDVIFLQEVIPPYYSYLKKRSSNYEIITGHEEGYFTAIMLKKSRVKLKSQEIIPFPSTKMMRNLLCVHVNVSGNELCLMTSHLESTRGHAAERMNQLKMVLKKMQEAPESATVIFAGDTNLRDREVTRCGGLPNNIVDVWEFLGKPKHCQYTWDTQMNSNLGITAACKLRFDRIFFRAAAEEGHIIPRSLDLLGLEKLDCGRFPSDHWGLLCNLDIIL

Row | Compound | inhibition
1 | O=c1[nH][nH]c(C(F)(F)F)c1C=NCc1ccccc1Cl | 4.32% (inactive)
2 | N#C/C(C(=S)Nc1ccccc1)=C1/NN=C(N2CCOCC2)N1c1ccccc1 | 10.7% (inactive)
3 | O=C(Nc1ccccc1F)C1C2C=CC3(O2)C1C(=O)N(c1cccnc1)C3C(=O)NC1CCCCC1 (configuration not stated) | -0.47% (inactive)
4 | O=C(CCl)N(Cc1cccc([N+](=O)[O-])c1)c1cccc(Cl)c1 | -6.43% (inactive)
5 | Cc1ccc(CCNC(=O)C2CCN(S(=O)(=O)N3CCCC3)CC2)cc1 | 3.54% (inactive)
6 | C=CCn1c(SCc2ccc(Cl)c(Cl)c2)nnc1C(CO)NC(=O)c1ccc(OC)cc1 (configuration not stated) | -1.56% (inactive)
7 | Nc1nc2n(n1)C(c1ccco1)CC(c1ccc(Cl)c(Cl)c1)N2 (configuration not stated) | -12.1% (inactive)
8 | CCOC(=O)c1ccc(NC(=O)c2c(NCc3ccccc3)[nH]c(=O)[nH]c2=O)cc1 | 1.1% (inactive)
9 | CC1Cc2nc(SCC(=O)Nc3ccccc3F)n(C)c(=O)c2S1 (configuration not stated) | 9.78% (inactive)
10 | C=CCN=C1NC(c2ccccc2)C(C(=O)OC)=C(C)N1Cc1ccc(C(F)(F)F)cc1 (configuration not stated) | -7.84% (inactive)
11 | O=C(NC1CCCCC1)N1CCc2[nH]c3ccccc3c2C1 | 56.5% (active)
12 | O=C(Nc1nccs1)C1CCN(S(=O)(=O)c2ccc(Cl)c(C(F)(F)F)c2)CC1 | 1.48% (inactive)
13 | CCN(CC)CCN1C(=O)C2C(C(=O)Nc3ccc(Br)cc3)C3C=CC2(O3)C1C(=O)NC1CCCCC1 (configuration not stated) | 27.5% (active)
14 | CCn1c(SCC(C)=O)nc2sc3c(c2c1=O)CCCC3 | -7.52% (inactive)
15 | CC1=NN(c2ccc(Cl)c(C(=O)O)c2)C(=O)/C1=C/c1ccc(-c2ccccc2[N+](=O)[O-])o1 | 36.1% (active)
16 | O=C(c1ccccc1)c1ccc(-c2ccccc2C(=O)NC2CCCCN(Cc3ccc(Cl)cc3)C2=O)cc1 (configuration not stated) | 15.2% (inactive)
17 | Clc1ccc(C2=CSC3=Nc4cccc5cccc(c45)N23)cc1 | 65.8% (active)
18 | c1coc(CCNc2ncnc3ccc(-c4ccc5c(c4)OCO5)cc23)c1 | 0.8% (inactive)
19 | COc1ccc2c(c1)C(C)=CC(C)(C)N2C(=O)Nc1ccccc1 | 41.9% (active)
20 | Cc1nc(CNc2ncnc3ccc(-c4ccc5c(c4)OCO5)cc23)cs1 | 0.28% (inactive)
21 | CCc1ccccc1NC(=S)Nc1cc(OC)c(NC(=O)C(C)C)cc1OC | 39.9% (active)
22 | Cc1[nH][nH]c(=O)c1C(c1ccc(-c2ccc(Cl)cc2)o1)c1c(C)[nH][nH]c1=O | 30% (active)

Row | Compound | inhibition
23 | C=CCn1c(P(C)(=O)O)nc2ccccc21 | 2.29% (inactive) and 0.31% (inactive)
24 | COC(=O)[C@H](C(C)C)N(CCCc1cn(Cc2ccccc2)nn1)S(=O)(=O)c1ccc(F)cc1Br | -3.1% (inactive)
25 | O=C(O)CCN(Cc1ccccc1)S(=O)(=O)c1c(Cl)cccc1Cl | 15.2% (inactive)
26 | CC(C)c1ccc(S(=O)(=O)N2CCC3(CC2)OCCO3)cc1 | 3.95% (inactive)
27 | CCOC(=O)c1nc(N)sc1C(=O)OCC | -14.1% (inactive)
28 | Cn1nc(N)c2ncc(C(Cl)(Cl)Cl)nc21 | 33.9% (active)
29 | O=C(N[C@H](C(=O)N1CCC[C@H]1C(=O)NCCc1ccccc1Cl)c1ccccc1)c1ccccc1 | 3.26% (inactive)
30 | O=C(CSc1ccc(-c2ccccn2)nn1)Nc1ccccc1 | -4.03% (inactive)
31 | COc1ccccc1NC(=O)C1CCCN(c2cc(C)nc3ncnn23)C1 (configuration not stated) | 2.18% (inactive)
32 | CCCCN(C)C(=O)c1ccc2c(c1)N(CC)C(=O)c1ccccc1S2(=O)=O | 7.54% (inactive)
33 | O=C(CSc1nnc2c(n1)[nH]c1ccccc12)NC1CCCCC1 | -1.87% (inactive)
34 | CCSc1nnc(SCC(=O)NNC(=O)c2ccccc2F)s1 | 24.7% (active)
35 | CCOC(=O)c1ccc(NC(=O)c2c(N)n(C)c(=O)[nH]c2=O)cc1 | 3.07% (inactive)
36 | O/N=C(\C[n+]1ccccc1)c1ccc(Br)cc1 | -4.49% (inactive)
37 | COc1ccc(C(=O)NCc2ccc(Cl)cc2)cc1S(=O)(=O)N1CCCC1 | -0.23% (inactive)
38 | COc1ccc(C(=O)OCc2cc(=O)n3ccsc3n2)cc1F | -6.94% (inactive)
39 | C=CCN(C)CC#Cc1ccccc1 | -6.66% (inactive)
40 | COCCn1nnnc1C(c1cc2ccc(OC)cc2[nH]c1=O)N1CCc2ccccc2C1 (configuration not stated) | 41.1% (active)
41 | COc1ccc(CCC(C)N2CCc3ccccc3C2)cc1 (configuration not stated) | -2.33% (inactive)
42 | O=Cc1cn(-c2ccccc2)nc1-c1ccccn1 | 31.4% (active)
43 | CCC(=O)Nc1ccc2nn(-c3ccc(F)cc3)nc2c1 | -12.3% (inactive)
44 | COc1ccc(-n2c(SCC(=O)Nc3ccc4c(c3)OCCO4)nnc2-c2ccc(Cl)cc2)cc1 | -7.72% (inactive)

Row | Compound | inhibition
45 | CN(C)c1ccc(N/C=C/C(=O)C(F)(F)F)cc1 | 40.7% (active)
46 | COc1ccc(-c2ccc3c(n2)CCCN3S(=O)(=O)c2ccc(C)cc2)cc1 | 4.76% (inactive)
47 | Cc1ccc(NC(=O)Cc2nnc(SCC(=O)Nc3nncs3)n2C)cc1 | 9.72% (inactive)
48 | CCCOc1ccc(Oc2c(Cl)cnn(Cc3cccc4ccccc34)c2=O)cc1 | -7.56% (inactive)
49 | CCc1ccc(OCC(=O)OC(C)C(=O)NC2CC2)cc1 (configuration not stated) | -6.8% (inactive)
50 | C[C@H](C(=O)N(C)c1ccccc1)[C@@H](O)c1ccc2ccccc2c1 | 6.57% (inactive)
51 | CCOC(=O)C1CCN(C(=O)C(C)(C)NC(=O)Nc2ccccc2Cl)CC1 | 1.3% (inactive)
52 | O=C(NC1CCCC1)C1CSCCS(=O)(=O)N1Cc1ccccc1 (configuration not stated) | 7.85% (inactive)
53 | CCOC(=O)[C@]12CCCCC/C=C\1N(Cc1ccc(OC)cc1)C(=O)[C@H]2CC(=O)NCCCN1CCCC1=O | -4.43% (inactive)
54 | COc1cc(NC(=O)COC(=O)c2cnc(C)cn2)c(C)cc1[N+](=O)[O-] | -5.59% (inactive)
55 | Cc1ccccc1NC(=O)C(C)OC(=O)CCC(=O)N(CC(C)C)c1c(N)n(CC(C)C)c(=O)[nH]c1=O (configuration not stated) | -3.56% (inactive)
56 | COc1ccc(N2CCN(CCNS(=O)(=O)c3ccc(Cl)s3)CC2)cc1 | -1.58% (inactive)
57 | O=C(Cc1ccc(NC(=O)C2CCCN(C(=O)CCc3ccccc3)C2)cc1)Nc1ccc(C(=O)N2CCOCC2)cc1 (configuration not stated) | -19.6% (inactive)
58 | C=CCN(C(=O)[C@@H](CCCC)[C@@H](O)c1ccc(Cl)cc1)c1ccccc1 | -12.4% (inactive)
59 | CCCCc1c(O)nc2n(c1=O)CCS2 | 7.5% (inactive)
60 | CCCN(CCC)c1c([N+](=O)[O-])c(=O)oc2ccccc12 | 6.98% (inactive)
61 | Cc1ccc(OCCCCc2c(C)n[nH]c2C)cc1 | 25.9% (active)
62 | COc1ccccc1C1C(C#N)=C(N)Oc2c1c(-c1ccccc1)nn2-c1ccccc1 (configuration not stated) | 68.7% (active)
63 | COc1ccc(C)cc1NC(=S)Nc1ccccc1SC | 1.04% (inactive)
64 | Cc1ccc(S(=O)(=O)/N=C2\C=C(NS(=O)(=O)c3ccc(C)cc3)C(=O)c3ccccc32)cc1 | 4.19% (inactive)
65 | Cc1c(C)c(C)c(S(=O)(=O)N2CCC3(CC2)OCCO3)c(C)c1C | 5.93% (inactive)
66 | CCCS(=O)(=O)NC(=O)C1(C)CCN(C(=O)c2sccc2C)C1 (configuration not stated) | -5.34% (inactive)

Row | Compound | inhibition
67 | CCOc1ccc(C(c2c(C)[nH][nH]c2=O)c2c(C)[nH][nH]c2=O)cc1OCC | 25.3% (active)
68 | COc1ccccc1C1CC(=O)n2c(nc(-c3ccccc3)c2-c2ccccc2)S1 (configuration not stated) | -1.89% (inactive)
69 | C[C@@H]1CN([C@@H](C)CO)C(=O)c2cccc(NC(=O)Nc3cccc4ccccc34)c2O[C@H]1CN(C)S(=O)(=O)c1ccccc1F | -6.81% (inactive)
70 | COc1ccccc1C(=O)CSc1nnc(-c2ccccn2)n1-c1ccccc1 | -12.9% (inactive)
71 | COCCNc1nnc(SCC(=O)NNC(=O)c2ccco2)s1 | 5.04% (inactive)
72 | Cc1cc(C)nc(NC(=S)N2CCN(c3ccc(C(F)(F)F)cn3)CC2)c1 | -1.93% (inactive)
73 | N#Cc1ccc(C(=O)Nc2nc(-c3cccs3)c(C(=O)C(F)(F)F)s2)cc1 | -0.4% (inactive)
74 | COC(=O)CC1CCc2cc(C)cc(C(CC(C)C)NC(=O)[C@H](CC(C)C)NC(=O)OCc3ccccc3)c2O1 (some centres not stated) | -0.76% (inactive)
75 | Brc1ccc(COCCc2cn(Cc3ccccc3)c3ccccc23)cc1 | -2.78% (inactive)
76 | CCCc1c(C)nc2c(Br)cccc2c1Cl | 3.31% (inactive)
77 | C=CCN1CN(S(=O)(=O)c2ccc(OC)cc2)c2nc3ccccc3nc21 | -10.2% (inactive)
78 | Oc1c(C=Nc2cccc3nsnc23)ccc2ccccc12 | 59.5% (active)
79 | C/C(=N/O)c1ccc(N2C(=O)C3C4C=CC(C3C2=O)C2C3C(=O)N(c5ccc(/C(C)=N/O)cc5)C(=O)C3C42)cc1 (configuration not stated) | -7.03% (inactive)
80 | CC1CCN(c2ccc(C(=O)O)cc2NS(=O)(=O)c2ccc(Br)s2)CC1 | 4.53% (inactive)
81 | COc1ccc(-c2ccc3nnc(SCC(=O)Nc4ccc(NC(C)=O)cc4)n3n2)cc1 | -3.62% (inactive)
82 | O=C(NCCC1=CCCCC1)C1CCN(S(=O)(=O)c2ccc(Cl)s2)CC1 | 6.48% (inactive)
83 | COP(=O)(O)CNC(=O)OCc1ccccc1 | -6.21% (inactive)
84 | Cc1ccc(S(=O)(=O)N2CCC(C(=O)NCCC3=CCCCC3)CC2)cc1C | 33.1% (active)
85 | O=C1CC[C@@]23CCCN2C(=O)CCC[C@H]3[C@H]1Cc1ccccc1 | -5.11% (inactive)
86 | COc1cccc(OC)c1CN(C)C(=O)c1cnccc1C(F)(F)F | -13.4% (inactive)
87 | CCCCNC(=O)C(C)N(CCN(C)C)C(=O)CCCCCN1C(=O)NC(c2ccc(Cl)cc2)C(C(=O)OCc2ccccc2)=C1C (configuration not stated) | -0.25% (inactive)
